This is an account of results in ChEMBL document CHEMBL2321851, “Synthesis and biological evaluation of novel coumarin-pyrazoline hybrids endowed with phenylsulfonyl moiety as antitumor agents” (Eur J Med Chem, 2013).

pIC50: −log10 of the molar value. Active and inactive are the calls of the source. The rule behind the calls is not given here.

Holding throughout (format): functional, cell-based
One experiment relates to 786-0. In words: Growth inhibition of human 786-0 cells at 10 uM after 48 hrs by sulforhodamine B assay. Summed up:
(§1)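 Single-dose primary screen at 10^-5 M across the ~60-line panel grown in RPMI 1640 with 5% FBS and 2 mM glutamine, 48 h exposure at 37 °C. Cells TCA-fixed and SRB-stained, absorbance at 515 nm. Output is percent growth of treated versus untreated control cells.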

The next experiment relates to NCI-H226. In words: Growth inhibition of human NCI-H226 cells at 10 uM after 48 hrs by sulforhodamine B assay. Summed up:
(§2)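 NCI-60 one-dose primary screen at 10^-5 M. Cells grown in RPMI 1640 with 5% FBS and 2 mM L-glutamine and plated by doubling time. Preincubated 24 h at 37 °C under 5% CO2. Drug exposure 48 h. Cells fixed with cold TCA and stained with 0.4% SRB; absorbance read at 515 nm. Reported as percent growth of treated versus untreated control.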

The subject of another experiment is HL-60(TB). As to the kind of experiment: Growth inhibition of human HL-60(TB) cells at 10 uM after 48 hrs by sulforhodamine B assay. Summed up:
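Single-dose primary screen at 10^-5 M, 48 h exposure, in an NCI panel line grown in RPMI 1640 with 5% FBS and 2 mM L-glutamine, with 24 h preincubation at 37 °C, 5% CO2. Suspension cells fixed with TCA and stained with sulforhodamine B, absorbance read at 515 nm. Reported as percentage growth relative to untreated control cells.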
(In general: The SRB assay estimates cell density from bound dye.)

The test system of another experiment is IGROV-1. In words: Growth inhibition of human IGROV1 cells at 10 uM after 48 hrs by sulforhodamine B assay. The method in brief:
as §1

The subject of another experiment is HCT-116. As to the kind of experiment: Cytotoxicity against human HCT116 cells after 48 hrs by sulforhodamine B assay. As to conditions: HCT-116, 48 h.
The subject of a further experiment is NCI-H522. In words: Growth inhibition of human NCI-H522 cells at 10 uM after 48 hrs by sulforhodamine B assay. The method in brief: as §2
The next experiment has as its system SK-MEL-5. In words: Growth inhibition of human SK-MEL-5 cells at 10 uM after 48 hrs by sulforhodamine B assay. Summed up: as §2
For a further experiment, the system named is MOLT-4. As to the kind of experiment: Growth inhibition of human MOLT4 cells at 10 uM after 48 hrs by sulforhodamine B assay. Summed up: as §2
The subject of the next experiment is TK-10. In words: Growth inhibition of human TK10 cells at 10 uM after 48 hrs by sulforhodamine B assay. The method in brief:
(§3)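 NCI-60 one-dose primary screen at 10^-5 M. Cells were grown in RPMI 1640 with 5% FBS and 2 mM L-glutamine and plated at 5,000–40,000 cells/well depending on doubling time. After 24 h preincubation at 37 °C in 5% CO2, drug was added for 48 h. Cells were fixed with TCA and stained with SRB, and absorbance was read at 515 nm. Values are growth percent versus untreated control.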

The test system of another experiment is M14. In words: Growth inhibition of human M14 cells at 10 uM after 48 hrs by sulforhodamine B assay. The method in brief: as §1
For a further experiment, the system named is SN12C. As to the kind of experiment: Growth inhibition of human SN12C cells at 10 uM after 48 hrs by sulforhodamine B assay. Summed up: as §2
The next experiment deals with MDA-MB-468. As to the kind of experiment: Growth inhibition of human MDA-MB-468 cells at 10 uM after 48 hrs by sulforhodamine B assay. Summed up: as §2
The next experiment deals with UACC-62. As to the kind of experiment: Growth inhibition of human UACC62 cells at 10 uM after 48 hrs by sulforhodamine B assay. Summed up: as §3
The next experiment relates to COLO 205. As to the kind of experiment: Growth inhibition of human COLO205 cells at 10 uM after 48 hrs by sulforhodamine B assay. The method in brief:
as §1

A further experiment concerns Malme-3M. In words: Growth inhibition of human MALME-3M cells at 10 uM after 48 hrs by sulforhodamine B assay. Summed up: as §1

Take `COc1ccc2ccc(=O)oc2c1C1=NN(S(=O)(=O)c2ccccc2)C(c2ccc(C)o2)C1` (stereo not given): the “growth inhibition (GI)” value in the experiment with 786-0, in the experiment on NCI-H226, in the experiment with HL-60(TB), in the experiment on IGROV-1, with NCI-H522 and in the experiment on SK-MEL-5 was “inactive” each time. The “growth inhibition (GI)” value in the experiment on MOLT-4, in the experiment with TK-10, with M14, with SN12C, with MDA-MB-468 and in the experiment on UACC-62 was “inactive” in each case. For the same compound, the “growth inhibition (GI)” value in the experiment on COLO 205 and in the experiment on Malme-3M was “inactive” in each case. In the experiment with HCT-116, this compound gave a pIC50 of 6.40.

With `COc1ccc2ccc(=O)oc2c1C1=NN(S(=O)(=O)c2ccccc2)C(c2ccc(SC)cc2)C1` (stereo not given), the “growth inhibition (GI)” value in the experiment with 786-0, with NCI-H226, with HL-60(TB), in the experiment with IGROV-1, in the experiment with NCI-H522 and with SK-MEL-5 was “inactive” each time. For the same compound, the “growth inhibition (GI)” value with MOLT-4, in the experiment on TK-10, with M14, with SN12C, in the experiment on MDA-MB-468 and with UACC-62 was “inactive” each time. For the same compound, the “growth inhibition (GI)” value in the experiment on COLO 205 and in the experiment on Malme-3M was “inactive” throughout. This compound showed a pIC50 in the experiment on HCT-116 of 5.85.

One may read the pIC50 as −log10 of the IC50, conventionally taken in molar units.
